Assay results as given in ChEMBL document CHEMBL4308879, “Seco-4-methyl-DCK derivatives as potent chemosensitizers” (Bioorg Med Chem Lett, 2019).

Tests used:
KB = assay: Cytotoxicity against human KB cells after 48 hrs by MTT assay; assay type: functional, cell-based
[1] = Resistance ratio of IC50 for human KBV cells to IC50 for human KB cells; assay type: functional
[2] = Cytotoxicity against HOSEC assessed as survival at 10 uM after 48 hrs by MTT assay relative to control; conditions: human, HOSEC cells; read-out: Survival
In short: (§1)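 Survival ratio (%) determined from the surviving fraction after treatment. Reported as mean of three independent experiments.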

[3] = Reversal ratio of IC50 for cisplatin-induced cytotoxicity against human A2780/CDDP cells in absence of compound to IC50 for cisplatin-induced cytotoxicity against human A2780/CDDP cells in presence of compound; assay type: functional
[4] = Cytotoxicity against HUVEC assessed as survival at 10 uM after 48 hrs by MTT assay relative to control; assay type: cell-based; conditions: human, HUVEC cells; read-out: Survival; in short: as §1
[5] = Cytotoxicity against human A2780/TAX cells assessed as survival at 10 uM after 48 hrs by MTT assay relative to control; assay type: cell-based, A2780/Taxol; conditions: read-out: Survival; in short: as §1
[6] = Cytotoxicity against human A2780/CDDP cells assessed as survival at 10 uM after 48 hrs by MTT assay relative to control; assay type: cell-based; conditions: read-out: Survival; in short: as §1
[7] = Cytotoxicity against human T29 cells assessed as survival at 10 uM after 48 hrs by MTT assay relative to control; assay type: cell-based; conditions: read-out: Survival; in short: as §1
A2780/Taxol = assay: Reversal ratio of IC50 for paclitaxel-induced cytotoxicity against human A2780/TAX cells in absence of compound to IC50 paclitaxel-induced cytotoxicity against human A2780/TAX cells in presence of compound; assay type: functional
[8] = Cytotoxicity against human KBV cells assessed as survival at 10 uM after 48 hrs by MTT assay relative to control; assay type: cell-based; conditions: read-out: Survival; in short: as §1
[9] = Reversal ratio of IC50 for vincristine-induced cytotoxicity against human KBV cells in absence of compound to IC50 for vincristine-induced cytotoxicity against human KBV cells in presence of compound; assay type: functional

Row | Structure (SMILES) | IC50 (KB) [nM] | Ratio IC50 [1] | viability at 48 h, 10 µM [2] [%] | Ratio IC50 [3] | viability at 48 h, 10 µM [4] [%] | viability at 48 h, 10 µM [5] [%] | viability at 48 h, 10 µM [6] [%] | viability at 48 h, 10 µM [7] [%] | Ratio IC50 (A2780/Taxol) | viability at 48 h, 10 µM [8] [%] | Ratio IC50 [9]
1 | CC[C@]1(O)C[C@H]2CN(CCc3c([nH]c4ccccc34)[C@@](C(=O)OC)(c3cc4c(cc3OC)N(C=O)[C@H]3[C@@](O)(C(=O)OC)[C@H](OC(C)=O)[C@]5(CC)C=CCN6CC[C@]43[C@@H]65)C2)C1 [VINCRISTINE] | 0.21 | 3173 | – | – | – | – | – | – | – | – | –
2 | CCOc1ccc2c(C)cc(=O)oc2c1COC(=O)/C=C/c1ccc(OC)cc1 | – | – | 84.9 | 0.76 | 93.8 | 83.6 | 123 | 98.9 | 735 | 105 | 793
3 | CCOc1ccc2c(C)cc(=O)oc2c1COC(=O)c1ccc(F)cc1 | – | – | 78.3 | – | 87.2 | 93.4 | – | 88.6 | 61 | – | –
4 | CCCc1ccc(C(=O)OCc2c(OC(C)C)ccc3c(C)cc(=O)oc23)cc1 | – | – | 87.5 | – | 82.2 | 101 | – | 92.7 | 45 | – | –
5 | CCOc1ccc2c(C)cc(=O)oc2c1COC(=O)c1cccc(OC)c1 | – | – | 68.4 | – | 79.8 | 76.5 | – | 83.4 | 56 | – | –
6 | Cc1cc(=O)oc2c(COC(=O)c3cccc(N(C)C)c3)c(OC(C)C)ccc12 | – | – | 76 | – | 84.8 | 102 | – | 90.8 | 86 | – | –
7 | COc1cc(C(=O)OCc2c(OC(C)C)ccc3c(C)cc(=O)oc23)cc(OC)c1OC | – | – | 61.7 | 0.86 | 73.1 | 94.6 | 65.5 | 81.5 | 354 | 96.1 | 134
8 | COc1ccc(C(=O)OCc2c(OC(C)C)ccc3c(C)cc(=O)oc23)cc1OC | – | – | 107 | – | 84.2 | 102 | – | 101 | 197 | – | –
9 | CCOc1ccc2c(C)cc(=O)oc2c1COC(=O)c1ccc(C(C)(C)C)cc1 | – | – | 79.8 | – | 76 | 95.1 | – | 87.1 | 158 | – | –
10 | CCOc1ccc2c(C)cc(=O)oc2c1COC(=O)c1cccc(N(C)C)c1 | – | – | 97.2 | 0.83 | 96.3 | 97 | 117 | 106 | 224 | 104 | 314
11 | CCOc1ccc2c(C)cc(=O)oc2c1COC(=O)c1ccc(OC)c(OC)c1 | – | – | 72 | – | 83.4 | 83.1 | – | 86.1 | 101 | – | –
12 | Cc1ccc(C(=O)OCc2c(OC(C)C)ccc3c(C)cc(=O)oc23)cc1 | – | – | 79.8 | – | 75.6 | 95.2 | – | 91.2 | 95 | – | –
13 | COc1cc(OC)c(C(=O)OCc2c(OC(C)C)ccc3c(C)cc(=O)oc23)cc1OC | – | – | 86.3 | – | 72.7 | 106 | – | 90.9 | 161 | – | –
14 | Cc1cc(=O)oc2c(COC(=O)c3ccc(C(C)(C)C)cc3)c(OC(C)C)ccc12 | – | – | 90.6 | – | 83.7 | 104 | – | 96 | 72 | – | –
15 | CCOc1ccc2c(C)cc(=O)oc2c1COC(=O)CCc1ccc(OC)cc1 | – | – | 73.5 | – | 85 | 101 | – | 91.3 | 6 | – | –
16 | CCOc1ccc2c(C)cc(=O)oc2c1COC(=O)/C=C/c1ccccc1 | – | – | 92.2 | – | 84.7 | 98.9 | – | 98.7 | 97 | – | –
17 | CCOc1ccc2c(C)cc(=O)oc2c1COC(=O)c1cc(OC)c(OC)cc1OC | – | – | 78.2 | – | 88.8 | 84.1 | – | 89.5 | 47 | – | –
18 | CCOc1ccc2c(C)cc(=O)oc2c1COC(=O)c1ccc(Cl)c([N+](=O)[O-])c1 | – | – | 50.1 | – | 81 | 78.7 | – | 72.6 | 31 | – | –
19 | CCOc1ccc2c(C)cc(=O)oc2c1COC(=O)c1c(F)cccc1F | – | – | 78.2 | – | 86.3 | 101 | – | 94.6 | 72 | – | –
20 | Cc1cc(=O)oc2c(COC(=O)/C=C/c3ccccc3)c(OC(C)C)ccc12 | – | – | 105 | – | 95.9 | 103 | – | 104 | 32 | – | –
21 | CCOc1ccc2c(C)cc(=O)oc2c1COC(=O)/C=C/c1ccc(Cl)cc1 | – | – | 90.7 | – | 101 | 102 | – | 106 | 14 | – | –
22 | Cc1cc(=O)oc2c(CO)c(OC(C)C)ccc12 | – | – | 80.2 | – | 84.7 | 94.6 | – | 88.6 | – | – | –
23 | Cc1cc(=O)oc2c(COC(=O)c3ccc(F)cc3)c(OC(C)C)ccc12 | – | – | 70.5 | – | 79.7 | 102 | – | 85.3 | 93 | – | –
24 | CCOc1ccc2c(C)cc(=O)oc2c1COC(=O)c1cc(OC)c(OC)c(OC)c1 | – | – | 86.7 | – | 99.7 | 97.6 | – | 103 | 51 | – | –
25 | COc1ccc(/C=C/C(=O)OCc2c(OC(C)C)ccc3c(C)cc(=O)oc23)cc1 | – | – | 93.6 | 0.78 | 98.9 | 98.1 | 131 | 90.4 | 496 | 108 | 1257
26 | CCOc1ccc2c(C)cc(=O)oc2c1COC(=O)c1ccc(C)cc1 | – | – | 64.7 | – | 77.1 | 95.8 | – | 86.1 | 26 | – | –
27 | CCCc1ccc(C(=O)OCc2c(OCC)ccc3c(C)cc(=O)oc23)cc1 | – | – | 76 | – | 78.4 | 84 | – | 97.2 | 54 | – | –
